For orientation: inhibition means the change of the read-out against control, counted positive when it falls. One may read the EC50 as the concentration that produces a half-maximal response. High values mean lower potency in that assay, low ones higher potency in that assay.

Test [1] relates to Rhizoctonia solani. Briefly: Fungicidal activity against Rhizoctonia solani assessed as induction of electrolyte leakage from hyphae at 50 ug/mL by cell membrane permeability assay. The class given is functional, organism-based.
For test [2], the system named is Rhizoctonia solani. The test is described as follows: Fungicidal activity against Rhizoctonia solani assessed as inhibition of intact mycelia respiration at 10 ug/mL by […]. The class given is functional. Put shortly: (§1)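 Intact R. solani mycelia from 5-day PD shake culture (25 C, 150 rpm), washed, resuspended at 50 mg fresh weight mL-1 in 0.1 M phosphate buffer pH 7.2 with 2% glucose; treated with 10 or 100 μg mL-1; O2 uptake by oxygraph at 25 C before and after addition; inhibition = (R0-R1)/R0 × 100; n = 3.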

Test [3] has as its system Alternaria kikuchiana. The test is described as follows: Fungicidal activity against Alternaria kikuchiana by mycelium growth rate test. In kind it is functional, organism-based.
The next test concerns Botrytis cinerea. Briefly: Fungicidal activity against Botryotinia fuckeliana by mycelium growth rate test. In kind it is functional, organism-based.
Test [4] relates to Rhizoctonia solani. Briefly: Fungicidal activity against Rhizoctonia solani assessed as thicker hyphae and abnormally thickened walls of the septa at 50 ug/mL by Transmission electron micrography. The class given is functional, organism-based. In short, it runs like this: (§2)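 R. solani grown 3 days on PDA with 0 or 50 μg mL-1 test compound; 5 mm hyphal tips from colony margin fixed in 4% glutaraldehyde at 4 C, then 1% osmium tetroxide, acetone-dehydrated, Epon-embedded; thin sections double-stained with uranyl acetate and lead citrate, examined by TEM versus untreated control.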

The subject of test [5] is Rhizoctonia solani. The test is described as follows: Fungicidal activity against Rhizoctonia solani assessed as disorganized organelles and decreased in the hyphae cytoplasm at 50 ug/mL by Transmission electron micrography. In kind it is functional, organism-based. In short, it runs like this: as §2
For test [6], the system named is Rhizoctonia solani. Briefly: Fungicidal activity against Rhizoctonia solani by mycelium growth rate test. In kind it is functional, organism-based.
Test [7] has as its system Rhizoctonia solani. The test is described as follows: Fungicidal activity against Rhizoctonia solani assessed as inhibition of intact mycelia respiration at 100 ug/mL by […]. In kind it is functional. Put shortly: as §1
Test [8] concerns Rhizoctonia solani. The test is described as follows: Fungicidal activity against Rhizoctonia solani assessed as reduction in mycelia growth at 50 ug/mL. The class given is functional, organism-based.
Test [9] relates to Rhizoctonia solani. The test is described as follows: Fungicidal activity against Rhizoctonia solani assessed as mycelia rough surface and formed irregular ramification or abnormal configuration at 50 ug/mL by scanning electron micrography. The class given is functional, organism-based. Put shortly: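 Hyphal tips (5 mm) cut from margins of R. solani colonies grown 3 days on PDA containing 0 or 50 μg mL-1 compound; glutaraldehyde (4%, 4 C) and osmium tetroxide fixation, graded acetone dehydration, critical-point drying, gold coating; imaged by SEM at 18-20 kV accelerating voltage.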

For test [10], the system named is Rhizoctonia solani. Briefly: Fungicidal activity against Rhizoctonia solani assessed as prevention in cotton at 140 g/ha by field efficacy trail. The class given is functional.
A further test has as its system Phyllosticta. Briefly: Fungicidal activity against Phyllospicpa physaleos Sacc., by mycelium growth rate test. In kind it is functional, organism-based.
Test [11] concerns Colletotrichum orbiculare. Briefly: Fungicidal activity against Colletotrichum orbiculare assessed as inhibition rate. The class given is functional.
The test system of another test is Sclerotinia sclerotiorum. The test is described as follows: Fungicidal activity against Sclerotinia sclerotiorum assessed as inhibition rate. The class given is functional.
The test system of test [12] is Rhizoctonia solani. Briefly: Fungicidal activity against Rhizoctonia solani assessed as inhibition rate. In kind it is functional.
Another test relates to Verticillium dahliae. The test is described as follows: Fungicidal activity against Verticillium dahliae assessed as inhibition rate. In kind it is functional.
The next test relates to Fulvia fulva. The test is described as follows: Fungicidal activity against Passalora fulva Cooke Ciferri assessed as inhibition rate. In kind it is functional.
Test [13] deals with Rhizoctonia solani. Briefly: Fungicidal activity against Rhizoctonia solani assessed as disappearance of septal pore caps at 50 ug/mL by Transmission electron micrography. In kind it is functional, organism-based. Put shortly: as §2
Test [14] deals with Alternaria kikuchiana. Briefly: Fungicidal activity against Alternaria kikuchiana Tanaka assessed as inhibition rate. The class given is functional.

Structures are written as SMILES. Values after ≈ are worked out from the molar mass of the structure shown. Active and inactive are the calls of the source. The rule behind the calls is not given here.

As to `CC(C)(C)C(=O)C(Oc1ccc(Cl)cc1)n1cncn1` (stereo unspecified), the result with Rhizoctonia solani [1] was inactive.
As for `CO/C=C(/C(=O)OC)c1ccccc1Oc1cc(Oc2ccccc2C#N)ncn1` [AZOXYSTROBIN], in the test with Rhizoctonia solani [2], the inhibition at 10 µg/mL was 84.9%.
`CCCO/N=C1\CCCCCCCCCCC(=O)NCCC1`: the EC50 in the test on Alternaria kikuchiana [3] is 1.2 µg/mL (≈ 3.86 µM); in the test on Botrytis cinerea it was 8.6 µg/mL (≈ 27.7 µM); with Rhizoctonia solani [6], 4.6 µg/mL (≈ 14.8 µM); in the test on Phyllosticta, 1.9 µg/mL (≈ 6.12 µM). Moreover, the result with Rhizoctonia solani [4] was Active. Further, the inhibition entry with Rhizoctonia solani [5], in the test on Rhizoctonia solani [8] and with Rhizoctonia solani [9] was “Active” throughout. For the same molecule, in the test on Rhizoctonia solani [7], the inhibition at 100 µg/mL came out at 12.1%. The inhibition at 10 µg/mL with Rhizoctonia solani [2] worked out at 3.39%. In addition, the Activity in the test on Rhizoctonia solani [10] came to 64%.
Turning to `F[B-](F)(F)F.O=C1CCCCCCCCCCC[NH2+]CCO1`, the outcome with Rhizoctonia solani [4] and in the test with Rhizoctonia solani [13] was Active. For the same molecule, the inhibition entry with Rhizoctonia solani [5], in the test on Rhizoctonia solani [8] and in the test on Rhizoctonia solani [9] was “Active” each time. Besides, the “inhibition (INH)” value in test [11] was determined as 73.2%; with Sclerotinia sclerotiorum it was 85.7%; in the test with Rhizoctonia solani [12] it was 96%; in the test on Verticillium dahliae it was 86.9%; in the test on Fulvia fulva it was 89.3%; in the test with Alternaria kikuchiana [14] it was 85.7%. Moreover, the inhibition at 100 µg/mL in the test with Rhizoctonia solani [7] was determined as 3%. Besides, the inhibition at 10 µg/mL in the test with Rhizoctonia solani [2] came out at 1.67%.

The values are drawn from ChEMBL document CHEMBL3044892, “Primary study on mode of action for macrocyclic fungicide candidates (7B3, D1) against Rhizoctonia solani Kuhn” (J Agric Food Chem, 2010).
